Measurements from ChEMBL document CHEMBL1772938, “Optimization of 3-(phenylthio)quinolinium compounds against opportunistic fungal pathogens” (Eur J Med Chem, 2011).
In brackets after ≈: the same amount, converted by molar mass.

Tests used:
Cryptococcus neoformans [1] = assay: Antimicrobial activity against Cryptococcus neoformans ATCC 90113 by CLSI method; type: functional
How it was run: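 C. neoformans in Sabouraud dextrose broth, inoculum per the 0.5 McFarland standard. Saline serial dilutions of DMSO samples were tested in duplicate, with a final top concentration of 20 μg/mL. OD 630 nm was read before and after incubation. IC50 was derived from % growth versus concentration. MIC was judged visually as the lowest concentration with no detectable growth. Amphotericin B served as the drug control.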

Candida albicans [2] = assay: Antimicrobial activity against Candida albicans ATCC 90028 by CLSI method; type: functional
How it was run: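 C. albicans inoculum was made to the 0.5 McFarland standard in Sabouraud dextrose broth or RPMI 1640. Samples came from DMSO stocks serially diluted in saline, in duplicate, starting at a final 20 μg/mL. Plates were read at OD 630 nm before and after incubation. IC50 came from the % growth versus concentration plot; MIC was the lowest concentration with no visible growth. Included: growth, solvent and blank controls, plus amphotericin B.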

Aspergillus fumigatus [3] = assay: Antimicrobial activity against Aspergillus fumigatus ATCC 90906 by CLSI method; type: functional
How it was run: (§1)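 Modified CLSI broth microdilution. DMSO stocks were serially diluted in saline and run in duplicate. Inoculum was set by the 0.5 McFarland standard in YM broth for MIC, or in RPMI-1640 + 5% Alamar Blue for IC50. The top final concentration was 20 μg/mL. Fluorescence (544ex/590em) was read before and after incubation. IC50 was taken from % growth versus concentration; MIC was read visually as no blue-to-pink change.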

Cryptococcus neoformans [4] = assay: Antimicrobial activity against Cryptococcus neoformans ATCC 90113 by alamar blue assay; type: functional, organism-based
Candida albicans [5] = assay: Antimicrobial activity against Candida albicans ATCC 90028 by alamar blue assay; type: functional, organism-based
Aspergillus fumigatus [6] = assay: Antimicrobial activity against Aspergillus fumigatus ATCC 90906 by alamar blue assay; type: functional, organism-based; how it was run: as §1
Nakaseomyces glabratus [7] = assay: Antimicrobial activity against Candida glabrata ATCC 90030 by CLSI method; type: functional
How it was run: (§2)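 Modified CLSI microdilution. DMSO samples were serially diluted in saline and tested in duplicate against inoculum adjusted by the 0.5 McFarland standard. The final test range started at 20 μg/mL. Plates were read before and after incubation. IC50 came from % growth versus concentration; MIC was the lowest concentration without visible growth. Growth, solvent, blank and amphotericin B controls were on each plate.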

Pichia kudriavzevii [8] = assay: Antimicrobial activity against Candida krusei ATCC 6258 by CLSI method; type: functional; how it was run: as §2
Nakaseomyces glabratus [9] = assay: Antimicrobial activity against Candida glabrata ATCC 90030 by alamar blue assay; type: functional, organism-based
Pichia kudriavzevii [10] = assay: Antimicrobial activity against Candida krusei ATCC 6258 by alamar blue assay; type: functional, organism-based
[11] = Cytotoxicity against african green monkey Vero cells after 48 hrs by neutral red assay; type: cell-based; details: chlorocebus sabaeus, read-out: TC50
How it was run: (§3)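 VERO kidney cells were seeded at 25,000 cells/well and incubated 24 h. Samples were added up to 10 μg/mL and incubated a further 48 h. Viable cells were counted by neutral red uptake. IC50 came from growth-inhibition dose curves. Doxorubicin was the positive control and DMSO the vehicle control.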

[12] = Selectivity index, ratio of TC50 for african green monkey Vero cells to IC50 for Cryptococcus neoformans ATCC 90113; type: toxicity, cell-based; details: read-out: Selectivity Index
Vero = assay: Cytotoxicity against african green monkey Vero cells at 10 ug/ml after 48 hrs by neutral red assay; type: cell-based; details: chlorocebus sabaeus; how it was run: as §3

Row | MIC (Cryptococcus neoformans [1]) [µg/mL] | MIC (Candida albicans [2]) [µg/mL] | MIC (Aspergillus fumigatus [3]) [µg/mL] | MIC (Nakaseomyces glabratus [7]) [µg/mL] | MIC (Pichia kudriavzevii [8]) [µg/mL] | SMILES | MFC (Cryptococcus neoformans [1]) [µg/mL] | MFC (Candida albicans [2]) [µg/mL] | MFC (Aspergillus fumigatus [3]) [µg/mL] | IC50 (Cryptococcus neoformans [4]) [µg/mL] | IC50 (Candida albicans [5]) [µg/mL] | IC50 (Aspergillus fumigatus [6]) [µg/mL] | MFC (Nakaseomyces glabratus [7]) [µg/mL] | MFC (Pichia kudriavzevii [8]) [µg/mL] | IC50 (Nakaseomyces glabratus [9]) [µg/mL] | IC50 (Pichia kudriavzevii [10]) [µg/mL] | CC50 at 48 h [11] [µg/mL] | selectivity ratio [12] | Activity (Vero)
1 | 0.3 | 2.5 | 5 | 10 | 0.6 | Cc1ccc(Sc2cc3ccccc3[n+](CCCCCC3CCCCC3)c2)cc1.[I-] | 1.3 | 5 | 5 | 0.2 | 1.3 | 2.7 | 10 | 1.3 | 5.5 | 0.5 | 2.8 | 14 | 
2 | 0.3 | 2.5 | 5 | 10 | 0.6 | Cc1cccc(Sc2cc3ccccc3[n+](CCCCCC3CCCCC3)c2)c1.[I-] | 0.4 | 5 | 5 | 0.2 | 1.4 | 3.5 | 10 | 1.3 | 5.5 | 0.4 | 3.7 | 19 | 
3 | 0.6 | 5 | 10 | 20 | 1.3 | Cc1ccccc1Sc1cc2ccccc2[n+](CCCCCC2CCCCC2)c1.[I-] | 1.3 | 10 | > 20 | 0.3 | 1.7 | 4.8 | 20 | 1.3 | 13 | 0.6 | 4 | 13 | 
4 | 1.3 | 10 | 19 | 20 | 2.5 | N#Cc1ccccc1Sc1cc2ccccc2[n+](CCCCCC2CCCCC2)c1.[I-] | 10 | 10 | 20 | 1.1 | 3.3 | 5 | 20 | 5 | 12 | 0.7 | 10 | 9.1 | 
5 | 0.6 | 5 | 10 | 20 | 0.6 | Fc1cccc(Sc2cc3ccccc3[n+](CCCCCC3CCCCC3)c2)c1.[I-] | 2.5 | 10 | 20 | 0.5 | 2.7 | 5.3 | 20 | 1.3 | 12 | 0.3 | 6.6 | 13 | 
6 | 0.6 | 2.5 | 2.5 | 5 | 0.6 | Brc1ccccc1Sc1cc2ccccc2[n+](CCCCCC2CCCCC2)c1.[I-] | 1.3 | 2.5 | 20 | 0.3 | 1.4 | 2 | 10 | 1.3 | 3.2 | 0.3 | 9.7 | 32 | 
7 | 1.3 | 5 | 10 | 20 | 1.3 | [I-].c1ccc(Sc2cc3ccccc3[n+](CCCCCC3CCCCC3)c2)cc1 | 2.5 | 10 | > 20 |  |  |  | 20 | 2.5 | 15 |  | 4.6 | 9.2 | 
8 | 1.3 | 10 | 10 | 20 | 10 | Oc1ccccc1Sc1cc2ccccc2[n+](CCCCCC2CCCCC2)c1.[I-] | 1.3 | 20 | > 20 | 1 | 4.7 | 3.9 | > 20 | 10 | 12 | 4.4 | 9.3 | 9.3 | 

Continued, compound first:

Row | SMILES | MIC (Cryptococcus neoformans [1]) [µg/mL] | MIC (Candida albicans [2]) [µg/mL] | MIC (Aspergillus fumigatus [3]) [µg/mL] | MIC (Nakaseomyces glabratus [7]) [µg/mL] | MIC (Pichia kudriavzevii [8]) [µg/mL] | MFC (Cryptococcus neoformans [1]) [µg/mL] | MFC (Candida albicans [2]) [µg/mL] | MFC (Aspergillus fumigatus [3]) [µg/mL] | IC50 (Cryptococcus neoformans [4]) [µg/mL] | IC50 (Candida albicans [5]) [µg/mL] | IC50 (Aspergillus fumigatus [6]) [µg/mL] | MFC (Nakaseomyces glabratus [7]) [µg/mL] | MFC (Pichia kudriavzevii [8]) [µg/mL] | IC50 (Nakaseomyces glabratus [9]) [µg/mL] | IC50 (Pichia kudriavzevii [10]) [µg/mL] | CC50 at 48 h [11] [µg/mL] | selectivity ratio [12] | Activity (Vero)
9 | Brc1ccc(Sc2cc3ccccc3[n+](CCCCCc3ccccc3)c2)cc1.[I-] | 10 | 20 | 10 |  |  | 10 | > 20 | > 20 | 2 | 8.5 | 3.5 |  |  |  |  |  |  | Non-toxic
10 | Brc1cccc(Sc2cc3ccccc3[n+](CCCCCc3ccccc3)c2)c1.[I-] | 5 | 20 | 10 |  |  | 10 | > 20 | > 20 | 2 | 10 | 2.5 |  |  |  |  | > 10 |  | 
11 | COc1ccccc1Sc1cc2ccccc2[n+](CCCCCc2ccccc2)c1.[I-] | > 20 | > 20 | > 20 |  |  | > 20 | > 20 | > 20 | 15 | > 20 | 8 |  |  |  |  | 4.3 |  | 
12 | Cc1ccc(Sc2cc3ccccc3[n+](CCCCCc3ccccc3)c2)cc1.[I-] | 2.5 | > 20 | > 20 |  |  | 5 | > 20 | > 20 | 1.2 | > 20 | 16 |  |  |  |  | 4.2 |  | 
13 | Cc1cccc(Sc2cc3ccccc3[n+](CCCCCc3ccccc3)c2)c1.[I-] | 2.5 | > 20 | > 20 |  |  | 20 | > 20 | > 20 | 1.4 | > 20 | 20 |  |  |  |  | 8.8 |  | 
14 | COc1ccc(Sc2cc3ccccc3[n+](CCCCCc3ccccc3)c2)cc1.[I-] | 20 | > 20 | 20 |  |  | < 20 | > 20 | > 20 | 15 | > 20 | 4.5 |  |  |  |  | 10 |  | 
15 | [I-].c1ccc(CCCCC[n+]2cc(Sc3ccccc3)cc3ccccc32)cc1 | 5 | 10 | 1.3 |  |  | > 20 | > 20 | > 20 |  |  |  |  |  |  |  |  |  | 
16 | Brc1ccccc1Sc1cc2ccccc2[n+](CCCCCc2ccccc2)c1.[I-] | 5 | 20 | 2.5 |  |  | 20 | > 20 | > 20 | 3 | 10 | 1 |  |  |  |  | 10 |  | 
17 | COc1cccc(Sc2cc3ccccc3[n+](CCCCCC3CCCCC3)c2)c1.[I-] | 0.6 | 5 | 10 | 20 | 1.3 | 2.5 | 10 | 20 | 0.4 | 2.7 | 5.5 | > 20 | 1.3 | 16 | 0.6 | 4.5 | 11 | 
18 | FC(F)(F)c1ccc(Sc2cc3ccccc3[n+](CCCCCc3ccccc3)c2)cc1.[I-] | 5 | 20 | > 20 |  |  | 10 | > 20 | > 20 | 2.7 | 11 | 15 |  |  |  |  | 10 |  | 
19 | C[C@@H]1[C@H](O)[C@@H](C)/C=C/C=C/C=C/C=C/C=C/C=C/C=C/[C@H](O[C@@H]2O[C@H](C)[C@@H](O)[C@H](N)[C@@H]2O)C[C@@H]2O[C@](O)(C[C@@H](O)C[C@@H](O)[C@H](O)CC[C@@H](O)C[C@@H](O)CC(=O)O[C@H]1C)C[C@H](O)[C@H]2C(=O)O [AMPHOTERICIN B] | 1.3 (≈ 1.41 µM) | 1.3 (≈ 1.41 µM) | 1.3 (≈ 1.41 µM) | 1.3 (≈ 1.41 µM) | 2.5 (≈ 2.71 µM) | 5 (≈ 5.41 µM) | 1.3 (≈ 1.41 µM) | 5 (≈ 5.41 µM) |  |  |  | 2.5 (≈ 2.71 µM) | 2.5 (≈ 2.71 µM) | 0.6 (≈ 0.649 µM) | 0.9 (≈ 0.974 µM) | 6.5 (≈ 7.03 µM) | 14 | 
20 | COc1cccc(Sc2cc3ccccc3[n+](CCCCCc3ccccc3)c2)c1.[I-] | 20 | > 20 | 5 |  |  | > 20 | > 20 | > 20 | 10 | > 20 | 3.5 |  |  |  |  | > 10 |  | 
